In the library only some 6.3% were active in any assay of this set; here they are far more common.
M1 agonist = M1 muscarinic receptor agonism; 64,000 tested, 3% active; B-score at 10 µM; AID 626; CHO-M1 cells, Fluo-4 calcium fluorescence, agonist mode; stronger effect = higher value;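 active = fluorescence rise, raw or as B-score row- and column-corrected plate score, outside the 99.7% band of its plate's samples, either direction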
RORA act = activates the human nuclear receptor RORA. 65,000 tested, 1.5% active. activation, % at 10 µM. AID 560. P35398. CHO-K1 Gal4-RORA LBD luciferase reporter, luminescence; percent increase over mock-subtracted basal signal;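 active = activation above the mean of all tested compounds plus 3 SD, cut at about 49% in these data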;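 also: 0% = DMSO-treated RORA cells and 100% = added signal equal to DMSO minus mock-transfected cells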
MT1-MMP txn act = activates MT1-MMP transcription | HT1080 MT1-MMP promoter luciferase reporter, luminescence, overnight; stronger effect = higher value | activation factor at 10 µM | 86,000 tested, 0.16% active;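 active = activation factor of at least 2 for MT1-MMP transcription at 10 µM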
SF-1 act = SF-1 (human) activation | Q13285 | CHO-K1 Gal4-SF-1 LBD luciferase reporter; % increase over DMSO SF-1-specific signal | activation, % at 10 µM | 65,000 tested, 1.9% active | AID 522;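 active = activation above the mean activation of all tested compounds plus 3 SD, cut at about 50% in these data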
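Material: Gal4–SF-1 LBD one-hybrid luciferase reporter in CHO-K1 cells | Amount: 4,000 cells per well | Compound dosing: 10 µM single point, 1% DMSO | Schedule: 20 h compound treatment, 37 °C | Measured by: SteadyLite luciferase luminescence | Evaluation: Percent activation versus DMSO | Control set: DMSO-treated SF-1-transfected cells as negative, DMSO-treated mock-transfected cells lacking SF-1 as background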
M1 antag = antagonists of rat M1 muscarinic receptor; P08482; CHO-M1 cells, Fluo-4 calcium, ACh EC80 antagonist mode; stronger effect = lower value; B-score at 10 µM; 64,000 tested, 3.4% active; AID 628;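 active = calcium fluorescence response, raw or row-and-column corrected B-score, differing from the plate sample mean either way at a set confidence level, mostly lower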
Target sequence (P08482 whole entry, looked up): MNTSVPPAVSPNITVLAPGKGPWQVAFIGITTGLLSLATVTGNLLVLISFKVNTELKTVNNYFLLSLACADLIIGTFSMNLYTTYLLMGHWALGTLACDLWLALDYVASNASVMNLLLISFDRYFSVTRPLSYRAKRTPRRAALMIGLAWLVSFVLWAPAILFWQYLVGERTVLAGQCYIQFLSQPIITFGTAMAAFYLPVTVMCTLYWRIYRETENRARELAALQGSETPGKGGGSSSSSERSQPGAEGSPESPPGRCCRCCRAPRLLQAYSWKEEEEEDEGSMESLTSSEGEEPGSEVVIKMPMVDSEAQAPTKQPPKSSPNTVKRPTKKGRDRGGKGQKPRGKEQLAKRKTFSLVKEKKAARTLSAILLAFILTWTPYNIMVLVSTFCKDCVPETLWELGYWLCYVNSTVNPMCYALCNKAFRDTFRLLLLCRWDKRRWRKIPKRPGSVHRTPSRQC
M1 agonist conf = rat M1 muscarinic agonism, confirmation; shares compounds with M1 agonist; CHO-M1 cells, Fluo-4 calcium fluorescence, agonist mode; actives lie on both sides; fluorescence change (max-min) at 10 µM; 1,700 tested, 19% active;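 active = fluorescence change differs from the solvent-only DMSO control mean at a set confidence level in both duplicate runs; inconclusive = differs from solvent-only control mean in just one of two runs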;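 also: an EC20 dose of acetylcholine follows compound addition during the same imaging run; raw fluorescence intensity difference in instrument units with no normalization to controls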
M4 agonist ctr = activates rat M4 receptor in counter-screen for M1 agonists; fluorescence change (max-min) at 10 µM; 1,700 tested, 9% active; shares compounds with M1 agonist; CHO M4/Gqi5 cells, Fluo-4 calcium fluorescence, agonist mode; actives lie on both sides;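 active = fluorescence change differing from the plate's solvent-only control wells at 99.7% confidence in both duplicates, whether higher or lower; inconclusive = differs from solvent controls in only one of two duplicates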
M1 antag confirm = confirmation of rat M1 muscarinic receptor antagonists; shares compounds with M1 antag; CHO-M1 cells, Fluo-4 calcium, ACh EC80 antagonism; stronger effect = lower value; calcium response (max-min fluorescence) at 10 µM; 1,700 tested, 43% active; AID 677;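 active = calcium response below the same-plate mean of wells given acetylcholine alone at its 80%-effect dose, minus 3 SD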;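 also: raw fluorescence intensity difference in arbitrary instrument units and not normalized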
mGluR4 antag = selectivity test for M1 antagonists: human mGluR4 receptor | CHO-mGluR4 calcium flux, Fluo-4 fluorescence, glutamate EC80; stronger effect = lower value | AID 678 | fluorescence response (max-min) at 10 µM | 1,700 tested, 0.9% active | shares compounds with M1 antag;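 active = fluorescence response below the plate's average for near-maximal glutamate wells, less 3 SD of those wells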;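 also: raw unnormalized fluorescence span taken in the window right after glutamate addition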
* = called active by the depositor; ? = inconclusive; . = no result shown.

SMILES	M1 agonist	RORA act	MT1-MMP txn act	SF-1 act	M1 antag	M1 antag confirm	mGluR4 antag	others
O=c1[nH]c(=O)n(CCc2ccc(F)cc2)c(O)c1C=NCCCn1ccnc1	-0.69	-6	1.1	2	0.25	.	.
O=c1c2ccccc2nc(-c2ccccc2)n1-n1cccc1	0.97	0	1.1	-8	-2*	632	249
CC1(C)CN=C(NCc2ccccc2Cl)S1	1	-11	1.2	5	-5.1*	350*	193
NC(=O)C1(N2CCCCC2)CCN(Cc2ccccc2)CC1	-0.22	-17	1.2	0	0.68	.	.
Oc1ccc(C2NCc3ccccc3-n3cccc32)cc1Cl (stereo not given)	-1.8	-6	1	5	-3.5*	579	248
Cc1nc2ccccc2c(=O)n1-c1ccccn1	0.34	12	1.1	9	-0.12	.	.
O=C(Cc1ccccc1)OC(COCc1ccccc1)CN1CCOCC1 (stereo not given)	0.65	21	1.2	-13	-0.65	.	.
COc1cc(Br)cc(CN2CCN(C)CC2)c1O	-0.82	8	1.1	17	-3.9*	378*	278
Cc1ccc(C)c(C2(O)CC(C)N(C)CC2C)c1 (stereo not given)	0.27	-12	1	21	0.35	.	.
O=C(c1cc(-c2cccnc2)nc2ccc(Cl)cc12)N1CCC2(CC1)OCCO2	2.8*	6	1.1	0	-1.1	.	.	M1 agonist conf=-35*;M4 agonist ctr=-90
CC(=NCCCN1CCCCC1)c1c(O)n(Cc2ccccc2)c(=O)[nH]c1=O	-0.84	13	1.1	-4	-0.92	.	.
CCn1nc(-c2ccccc2)nc2c(=O)n(C)c(=O)nc1-2	25*	-93	.	-95	-0.41	.	.	M1 agonist conf=187*;M4 agonist ctr=?
O=C(Cc1ccccc1)OCCN1CCCCC1	1.2	12	1.1	5	-3.5*	507*	242
CCCCCCOc1ccc(CN2CCN(CCO)CC2)cc1	-0.56	40	.	15	-5.3*	366*	306
CCCC(=O)OCC[N+](C)(C)C	40*	-12	1.2	-4	-7.7*	.	.	M1 agonist conf=378*;M4 agonist ctr=7.3
FC(F)(F)c1ccc2c(c1)ncn2C1CCN(Cc2nnnn2C2CCCCC2)CC1	-0.13	11	1.2	-2	-14*	515	250
Cc1ccc(-c2nc(N(C)C3CCN(C)CC3)c3ccccc3n2)cc1	.	.	1.3	.	.	.	.
Cc1ccc(C(=O)C2CN3CCC2CC3)cc1 (stereo not given)	12*	-6	1.2	-10	-2.5	.	.	M1 agonist conf=-18;M4 agonist ctr=?
Nc1ccccc1C(=O)OC1CSC1	0.24	1	1.2	30	-6.2*	668	241
O=c1c2ccccc2nc(-c2ccco2)n1-c1ccncc1	-0.18	-5	1.1	-22	-1.3	.	.
CCCCOc1ccc(CN2CCN(CC)CC2)cc1	.	.	1.1	.	.	.	.
CN1CCC(N(C)c2ncnc3ccc(Br)cc23)CC1	-0.34	8	1.2	30	-0.9*	516	244
CCCCOc1ccc(CN2CCN(CCO)CC2)cc1	-0.041	14	1.1	3	-4.8*	310*	210
CNCCc1nc(N)n[nH]1	-0.45	-5	1.3	-1	0.45	.	.
O=C(c1cc(-c2cccnc2)nc2ccccc12)N1CCC2(CC1)OCCO2	0.68	-2	1.1	2	-0.14	.	.
SMILES	M1 agonist	RORA act	MT1-MMP txn act	SF-1 act	M1 antag	M1 antag confirm	mGluR4 antag	others
COc1ccccc1CC1/C(=N/O)C2CCN1CC2 (stereo not given)	0.0037	-3	1.2	-26	-2.6*	540	245
O=C(CCc1nc(-c2ccccc2F)no1)N1CCC2(CC1)OCCO2	-0.63	-26	1.1	-10	-0.64	.	.
CCOc1ccc(N=C2SCCCN2C)cc1	.	.	1.3	.	.	.	.
O=C(c1cc(=O)[nH]c2ccc(Br)cc12)N1CCC2(CC1)OCCO2	0.81	-4	1.3	13	-0.24	.	.
c1cc2n(c1)-c1c(ccc3c1OCO3)CNC2c1ccc2c(c1)OCO2 (stereo not given)	-1.7	-5	1.2	-12	-10*	305*	242
O=P(OCC(F)(F)C(F)F)(N1CCCCC1)N1CCCCC1	-0.11	-21	1.1	11	0.84	.	.
O=c1[nH]c(=O)n(Cc2ccco2)c(O)c1C=NCCCn1ccnc1	-0.38	-9	1.1	-8	-2.8*	672	262
CCCCOC(=O)C1=C(N)OC2=C(C(=O)CCC2)[C@]12C(=O)N(C)c1ccccc12	0.008	-8	1.1	-16	0.63	.	.
CN(C)CC1CSCCC1(O)c1cccc(Cl)c1 (stereo not given)	.	.	1	.	.	.	.
CCOC(=O)C1=C(N)Oc2ccccc2C12C(=O)N(CC(=O)OC)C(CC(=O)OC)=C2C(=O)OC (stereo not given)	.	.	1.1	.	.	.	.
Nc1ccccc1C(=O)c1ccccc1	0.13	5	1.2	0	0.16	.	.
Nc1ccc(C2(c3ccc(N)cc3)CN3CCC2CC3)cc1	-0.3	6	1	0	0.26	.	.
CC(=NCCN1CCCCC1)c1c(O)[nH]c(=O)[nH]c1=O	-0.5	-25	1.1	-15	-0.42	.	.
CC(C)c1cccc(C(C)C)c1OCCn1ccnc1	0.038	-20	1.2	-13	-2*	416*	238
CN1CC=C2C(C#N)=C(N)C(C#N)(C#N)C(c3ccncc3)C2C1 (stereo not given)	78*	2	1.1	2	-1.2	.	.	M1 agonist conf=242*;M4 agonist ctr=212*
COC(=O)C(O)(c1ccc(N(C)S(=O)(=O)c2ccccc2)cc1)C(F)(F)F (stereo not given)	-0.52	22	1.4	8	-11*	629	259
CCCCCCN=C(C)c1c(O)n(Cc2ccccc2)c(=O)[nH]c1=O	.	.	1.1	.	.	.	.
Cc1nc2c(=O)n(C)c(=O)nc-2n(C)n1	.	.	0	.	.	.	.
Cc1c(N=Cc2c(O)n(CCc3ccc(F)cc3)c(=O)[nH]c2=O)c(=O)n(-c2ccccc2)n1C	0.9	-19	1	-5	-4.8*	259*	241
COc1ccc(C2NCc3ccc4c(c3-n3cccc32)OCO4)cc1O (stereo not given)	-2.3	50*	0.5	21	-2.2*	108*	232
Cc1nc2ccccc2c(=O)n1-n1cnnc1	-0.7	-3	1.1	-20	-2.7*	726	236
CC(=NCCN1CCCCC1)c1c(O)n(Cc2ccccc2)c(=O)[nH]c1=O	0.14	-14	1.1	-6	-2.4*	562	228
COc1ccc(Br)cc1CN1CCN(CCO)CC1	0.062	3	1.2	1	-0.024	.	.
CCc1nc(N2CCNCC2)c(C#N)c2c1CSC(C)(C)C2	-0.98	-14	0.9	4	-5.2*	264*	211
O=c1[nH]c(=S)n(CCC2=CCCCC2)c(O)c1C=NCCCn1ccnc1	.	.	1.2	.	.	.	.

Screens: PubChem, several laboratories
